# Results taken from PubChem BioAssay AID504499 (Broad Institute, 2011).
# Active and inactive are the calls of the source.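 How the source made its calls: active means compounds whose fitted half-maximal growth inhibition potency lies within ten times the top tested dose; inconclusive means flat inhibition of 30 to 70 percent, or poor fit; inactive means the rest.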
# Tests used:
# [1] = growth inhibition of C. albicans alone, dose response, counter-screen for antifungal drug resistance project, CaCi-2, no fluconazole, powder samples, set 9 (AID 504499); settings: C. albicans CaCi-2 growth without fluconazole, Alamar Blue, 48 h; at 26 µM (top of the series)
# Procedure, shortened: (§1)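 Doses – test compounds delivered into wells by pin transfer · Material – Candida albicans strain CaCi-2 yeast cells · Input – yeast inoculum diluted to absorbance 0.00015 at 600 nm · Measured by – Alamar Blue fluorescence, 544/590 nm · Times – 48 h growth at 37 °C, dye 2 h at room temperature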
# [2] = test system: C. albicans CaCi-2 (fluconazole-resistant clinical isolate) growth without fluconazole, Alamar Blue, 48 h; test: as above
# Procedure, shortened: as §1
SMILES,"growth change, negative = inhibition [1]",AC50 [2] [µM]
COC(=O)Cn1nc(-c2cccc(C)c2)c2ccccc21,-23.2% (inactive),–
COC(=O)Cn1nc(-c2cccc(F)c2)c2ccccc21,-24.6% (inactive),–
COC(=O)n1nc(-c2ccccc2)c2ccccc21,-9.34% (inactive),–
O=C(Cn1c2ccccc2c2nc3n(c(=O)c21)CCS3)N1CCCCC1,-17.6% (inactive),–
CC1CCN(CCn2c3ccccc3c3nc4n(c(=O)c32)CCS4)CC1,2.22% (inactive),–
O=C(Cn1c2ccc(F)cc2c2nc3n(c(=O)c21)CCS3)N1CC=CC1,2.91% (inactive),–
c1ccc(-c2nn(Cc3nnco3)c3ccccc23)cc1,18.3% (inactive),–
O=C(Cn1c2ccccc2c2nc3n(c(=O)c21)CCS3)N1CCC(F)(F)C1,5.06% (inactive),–
O=C(Cn1c2ccccc2c2nc3n(c(=O)c21)CCS3)N1CC=CC1,6.32% (inactive),–
COC(=O)Cn1nc(-c2cccnc2)c2ccccc21,1.88% (inactive),–
O=C(Cn1c2ccc(F)cc2c2nc3n(c(=O)c21)CCS3)N1CCC(F)(F)C1,-1.64% (inactive),–
O=C(Cn1c2ccccc2c2nc3n(c(=O)c21)CCS3)N1CCC(F)(F)CC1,5.44% (inactive),–
COC(=O)Cn1nc(C2CC2)c2ccccc21,4% (inactive),–
O=C(Cn1c2ccccc2c2nc3n(c(=O)c21)CCS3)N1CCCC1,-33.3% (inactive),–
CC1(O)CN(C(=O)Cn2c3ccccc3c3nc4n(c(=O)c32)CCS4)C1,5.26% (inactive),–
CCc1nn(CC(=O)OC)c2ccccc12,-15.4% (inactive),–
O=C(Cn1c2ccc(F)cc2c2nc3n(c(=O)c21)CCS3)N1CCC(F)(F)CC1,-9.87% (inactive),–
COC(=O)Cn1nc(-c2cnco2)c2ccccc21,22% (inactive),–
COC(=O)Cn1c2ccc(F)cc2c2nc3n(c(=O)c21)CCS3,–,19.4
COC(=O)Cn1nc(-c2ccccc2)c2cccnc21,-7.57% (inactive),–
CN1CCN(C(=O)Cn2c3ccccc3c3nc4n(c(=O)c32)CCS4)CC1,2.02% (inactive),–
COC(=O)Cn1nc(C2CCCCC2)c2ccccc21,-13.2% (inactive),–
COC(=O)Cn1nc(C(C)(C)C)c2ccccc21,6.09% (inactive),–
O=C(O)Cn1c2ccccc2c2nc3n(c(=O)c21)CCS3,31.2% (inactive),–
COC(=O)Cn1nc(-c2cccc(OC)c2)c2ccccc21,-28.4% (inactive),–
O=C(O)Cn1c2ccc(F)cc2c2nc3n(c(=O)c21)CCS3,-15.5% (inactive),–
COC(=O)Cn1nc(-c2cscn2)c2ccccc21,-11.4% (inactive),–
